Test results taken from ChEMBL document CHEMBL3758106, “Antitumor Activity of Americanin A Isolated from the Seeds of Phytolacca americana by Regulating the ATM/ATR Signaling Pathway and the Skp2-p27 Axis in Human Colon Cancer Cells” (J Nat Prod, 2015).
Calls of active or inactive are those of the source. The calls are words filed in the database; no cut-off is given here.

Assays:
HCT-116 [1] = experiment: Induction of apoptosis in human HCT116 cells assessed as early apoptotic cells at 30 uM after 48 hrs by annexin V-FITC/propidium iodide staining-based flow cytometric analysis in presence of NAC (reference value: 1.1%); assay type: functional
HCT-116 [2] = experiment: Induction of reactive oxygen species in human HCT116 cells at 30 uM after 48 hrs by DCFH-DA staining-based flow cytometric analysis (reference value: 5.1%); assay type: functional
In short: (§1)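 HCT116 cells seeded overnight, then exposed to test compounds, alone or with NAC, for 48 h in complete medium. Loaded with 20 μM DCFH-DA for 30 min; intracellular ROS in 20 000 cells per group read by flow cytometry as histograms.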

[3] = target: Tumour suppressor p53/oncoprotein Mdm2 (Homo sapiens) (UniProt P04637+Q00987); experiment: Inhibition of MDM2/P53 protein interaction in human HCT116 cells assessed as stabilization of p53 at 7.5 to 30 uM after 24 hrs by western blot analysis; assay type: cell-based; conditions: HCT-116
Tumour suppressor p53/oncoprotein Mdm2 (Homo sapiens), sequence (P04637 whole entry, looked up): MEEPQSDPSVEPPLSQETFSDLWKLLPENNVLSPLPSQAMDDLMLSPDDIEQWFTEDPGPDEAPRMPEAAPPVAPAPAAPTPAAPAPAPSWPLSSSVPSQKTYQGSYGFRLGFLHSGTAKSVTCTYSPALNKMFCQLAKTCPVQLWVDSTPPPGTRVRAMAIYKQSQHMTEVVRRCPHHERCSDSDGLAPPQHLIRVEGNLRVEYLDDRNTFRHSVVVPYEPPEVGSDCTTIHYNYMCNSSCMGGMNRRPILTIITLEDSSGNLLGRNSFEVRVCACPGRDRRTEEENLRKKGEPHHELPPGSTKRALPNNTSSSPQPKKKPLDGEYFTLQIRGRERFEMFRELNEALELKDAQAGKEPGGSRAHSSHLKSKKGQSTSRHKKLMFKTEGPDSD
Tumour suppressor p53/oncoprotein Mdm2 (Homo sapiens), sequence (Q00987 whole entry, looked up): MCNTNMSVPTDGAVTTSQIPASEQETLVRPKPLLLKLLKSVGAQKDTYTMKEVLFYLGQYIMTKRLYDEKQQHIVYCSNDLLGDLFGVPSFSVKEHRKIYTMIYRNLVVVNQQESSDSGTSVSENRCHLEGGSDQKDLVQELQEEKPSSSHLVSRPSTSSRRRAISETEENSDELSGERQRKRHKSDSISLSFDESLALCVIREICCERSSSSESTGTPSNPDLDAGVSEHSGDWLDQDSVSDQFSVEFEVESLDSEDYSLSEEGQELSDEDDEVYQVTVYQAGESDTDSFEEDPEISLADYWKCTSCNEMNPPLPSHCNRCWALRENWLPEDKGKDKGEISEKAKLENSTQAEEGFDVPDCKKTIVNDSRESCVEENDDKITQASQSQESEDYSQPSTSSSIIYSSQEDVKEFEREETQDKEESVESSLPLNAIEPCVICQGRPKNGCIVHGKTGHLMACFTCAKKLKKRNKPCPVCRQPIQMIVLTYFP

HCT-116 [4] = experiment: Induction of apoptosis in human HCT116 cells assessed as cleaved PARP level at 30 uM up to 24 hrs by Western blot analysis; assay type: functional, cell-based
[5] = Downregulation of cyclin B1 expression in human HCT116 cells at 7.5 to 30 uM after 24 hrs by Western blot analysis; assay type: functional, cell-based; conditions: HCT-116
In short: (§2)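 HCT116 cells exposed 24 h in complete medium; lysed in RIPA buffer (pH 8.0), protein by BCA, equal loads run on 8–13% SDS-PAGE, PVDF transfer, blocked in 5% BSA/TBST, primary antibodies overnight at 4 °C, HRP secondaries 2 h RT, ECL detection; β-actin as loading control.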

HCT-116 [6] = experiment: Induction of apoptosis in human HCT116 cells assessed as decrease in Bcl2 expression at 7.5 to 30 uM after 48 hrs by Western blot analysis; assay type: functional, cell-based
In short: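 HCT116 cells exposed 48 h; Western blot of RIPA lysates (BCA quantification, SDS-PAGE, PVDF, overnight primary antibodies at 4 °C, HRP secondary, ECL).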

HCT-116 [7] = experiment: Induction of cell cycle arrest in human HCT116 cells assessed as accumulation at sub-G1 phase at 30 uM after 48 hrs by propidium iodide staining-based flow cytometric analysis in presence of RNase A (reference value: 6.5%); assay type: functional
HCT-116 [8] = experiment: Induction of cell cycle arrest in human HCT116 cells assessed as accumulation at G0/G1 phase at 15 uM after 24 hrs by propidium iodide staining-based flow cytometric analysis in presence of RNase A (reference value: 64.6%); assay type: functional
HCT-116 [9] = experiment: Induction of cell cycle arrest in human HCT116 cells assessed as accumulation at S phase at 15 uM after 24 hrs by propidium iodide staining-based flow cytometric analysis in presence of RNase A (reference value: 13.4%); assay type: functional
[10] = Upregulation of phosphorylated ATM expression in human HCT116 cells at 1 hr by Western blot analysis; assay type: functional, cell-based; conditions: HCT-116
Mus musculus [11] = experiment: Toxicity in nude mouse at 5 to 10 mg/kg, ip administered 3 times per week measured on day 41; assay type: organism-based; conditions: in vivo
In short: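 Nude mice implanted s.c. in the flank with 2 × 10^6 HCT116 cells. Once tumors reached about 120 mm3, mice were randomized, six per group, to vehicle or compound at 5 or 10 mg/kg ip (200 μL) three times weekly; irinotecan 10 mg/kg ip once weekly as reference. Body weight recorded twice weekly to assess toxicity; study ended day 41.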

[12] = target: Cullin-1/S-phase kinase-associated protein 1 (Homo sapiens) (UniProt Q13616+P63208); experiment: Inhibition of Cul-1/Skp1 protein interaction in human HCT116 cells after 24 hrs by immunoprecipitation assay; assay type: cell-based; conditions: HCT-116
Cullin-1/S-phase kinase-associated protein 1 (Homo sapiens), sequence (P63208 whole entry, looked up): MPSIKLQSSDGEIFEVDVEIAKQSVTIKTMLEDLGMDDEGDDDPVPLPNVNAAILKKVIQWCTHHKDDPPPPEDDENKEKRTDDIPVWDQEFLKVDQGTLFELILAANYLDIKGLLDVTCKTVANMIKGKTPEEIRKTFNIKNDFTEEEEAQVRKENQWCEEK
Cullin-1/S-phase kinase-associated protein 1 (Homo sapiens), sequence (Q13616 whole entry, looked up): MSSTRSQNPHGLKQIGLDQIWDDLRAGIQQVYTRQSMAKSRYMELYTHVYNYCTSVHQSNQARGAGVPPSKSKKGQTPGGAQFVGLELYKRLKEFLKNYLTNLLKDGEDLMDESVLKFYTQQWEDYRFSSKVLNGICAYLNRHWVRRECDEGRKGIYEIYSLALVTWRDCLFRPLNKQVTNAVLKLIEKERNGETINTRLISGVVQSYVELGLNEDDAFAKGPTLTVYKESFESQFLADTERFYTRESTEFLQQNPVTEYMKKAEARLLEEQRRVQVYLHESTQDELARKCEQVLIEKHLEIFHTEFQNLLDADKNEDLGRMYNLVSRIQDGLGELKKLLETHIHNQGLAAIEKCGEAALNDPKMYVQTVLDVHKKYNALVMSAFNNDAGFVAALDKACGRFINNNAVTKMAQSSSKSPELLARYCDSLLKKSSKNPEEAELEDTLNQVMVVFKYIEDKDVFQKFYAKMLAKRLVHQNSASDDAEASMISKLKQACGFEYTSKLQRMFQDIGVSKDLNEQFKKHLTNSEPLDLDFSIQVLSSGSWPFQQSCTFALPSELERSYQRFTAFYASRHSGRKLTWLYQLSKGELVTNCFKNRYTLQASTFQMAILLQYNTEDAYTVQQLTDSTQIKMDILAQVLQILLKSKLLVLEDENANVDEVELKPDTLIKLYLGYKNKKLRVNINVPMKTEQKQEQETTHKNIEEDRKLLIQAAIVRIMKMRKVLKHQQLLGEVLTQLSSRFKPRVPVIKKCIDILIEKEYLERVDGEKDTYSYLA
In short: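 Protein measured by Bradford, equal amounts pulled down with anti-Cul-1 antibody on Protein G sepharose at 4 °C. Eluates boiled in Laemmli buffer with 2-mercaptoethanol and probed by Western blot.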

HCT-116 [13] = experiment: Induction of cell cycle arrest in human HCT116 cells assessed as accumulation at G0/G1 phase at 7.5 uM after 48 hrs by propidium iodide staining-based flow cytometric analysis in presence of RNase A (reference value: 54.3%); assay type: functional
[14] = Antiproliferative activity against p53-null human HCT116 cells assessed as cell viability after 72 hrs by SRB assay; assay type: functional, cell-based; conditions: HCT-116, 72 h
In short: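 p53 wild-type and p53-null HCT116 cells in 96-well plates treated 72 h; SRB assay (TCA fix, SRB stain, Tris pH 10.0 solubilisation, A515); viability vs solvent control, IC50 by nonlinear regression.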

HCT-116 [15] = experiment: Induction of cell cycle arrest in human HCT116 cells assessed as accumulation at S phase at 7.5 uM after 48 hrs by propidium iodide staining-based flow cytometric analysis in presence of RNase A (reference value: 16.2%); assay type: functional
[16] = Downregulation of cyclin A expression in human HCT116 cells at 7.5 to 30 uM after 24 hrs by Western blot analysis; assay type: functional, cell-based; conditions: HCT-116; in short: as §2
Mus musculus [17] = experiment: Upregulation of p27 in human HCT116 cells xenografted in nude mouse at 5 to 10 mg/kg, ip administered 3 times per week measured on day 41 by H and E staining-based phase contrast microscopic analysis; assay type: functional, organism-based; conditions: HCT-116
In short: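 Tumors excised from the xenograft study (ip 5 or 10 mg/kg three times weekly, day 41) were formalin-fixed and paraffin-embedded. Sections were probed with antibody, detected by LSAB/HRP, counterstained with H&E and photographed under an inverted phase-contrast microscope.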

HCT-116 [18] = experiment: Induction of apoptosis in human HCT116 cells assessed as late apoptotic cells at 15 uM after 48 hrs by annexin V-FITC/propidium iodide staining-based flow cytometric analysis (reference value: 5.2%); assay type: functional
[19] = Upregulation of ATM expression in human HCT116 cells at 1 hr by Western blot analysis; assay type: functional, cell-based; conditions: HCT-116
[20] = target: Serine-protein kinase ATM/ATR (Homo sapiens) (UniProt Q13315+Q13535); experiment: Activation of ATM/ATR in human HCT116 cells assessed as downregulation of cdc25C level after 24 hrs by Western blot analysis; assay type: cell-based; conditions: HCT-116; in short: as §2
HCT-116 [21] = experiment: Induction of apoptosis in human HCT116 cells assessed as late apoptotic cells at 30 uM after 48 hrs by annexin V-FITC/propidium iodide staining-based flow cytometric analysis (reference value: 5.2%); assay type: functional
HCT-116 [22] = experiment: Induction of cell cycle arrest in human HCT116 cells assessed as accumulation at S phase at 30 uM after 48 hrs by propidium iodide staining-based flow cytometric analysis in presence of RNase A (reference value: 16.2%); assay type: functional
HCT-116 [23] = experiment: Induction of reactive oxygen species in human HCT116 cells at 15 uM after 48 hrs by DCFH-DA staining-based flow cytometric analysis (reference value: 5.1%); assay type: functional; in short: as §1
Mus musculus [24] = experiment: Downregulation of Skp2 in human HCT116 cells xenografted in nude mouse at 5 to 10 mg/kg, ip administered 3 times per week measured on day 41 by Western blot analysis; assay type: functional, organism-based; conditions: HCT-116
In short: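 Excised frozen xenograft tumours homogenised in lysis buffer; protein by Bradford assay, then Western blotting for Skp2 with β-actin as control.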

HCT-116 [25] = experiment: Induction of cell cycle arrest in human HCT116 cells assessed as accumulation at G2/M phase at 7.5 uM after 24 hrs by propidium iodide staining-based flow cytometric analysis in presence of RNase A (reference value: 20.6%); assay type: functional

O=C/C=C/c1ccc2c(c1)O[C@@H](CO)[C@H](c1ccc(O)c(O)c1)O2 [AMERICANIN A]
Activity (HCT-116 [1]): 2.7%
Activity (HCT-116 [2]): 47.4%
inhibition [3]: Active
Activity (HCT-116 [4]): Active
Activity [5]: Active
Activity (HCT-116 [6]): Active
Activity (HCT-116 [7]): 52%
Activity (HCT-116 [8]): 47.5%
Activity (HCT-116 [9]): 17.9%
Activity [10]: Dose-dependent effect
Activity (Mus musculus [11]): Non-toxic
inhibition [12]: inactive
Activity (HCT-116 [13]): 55.2%
IC50 [14]: 7.8 µM
Activity (HCT-116 [15]): 13.5%
Activity [16]: Active
Activity (Mus musculus [17]): Active
Activity (HCT-116 [18]): 11.1%
Activity [19]: Dose-dependent effect
Activity [20]: Dose-dependent effect
Activity (HCT-116 [21]): 18.9%
Activity (HCT-116 [22]): 8.4%
Activity (HCT-116 [23]): 7.9%
Activity (Mus musculus [24]): Active
Activity (HCT-116 [25]): 27.5%
